Data published in ChEMBL document CHEMBL1122035, “Preparation and evaluation of 2-substituted anthraquinones based on the anthracyclines” (1982).

Tests used:
Mus musculus [1] = test: In vivo antitumor activity against P-388 leukemia in mice at the dose of 200 mg/kg.; assay type: functional
Procedure, shortened: (§1)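 P-388 leukemia in mice; compounds given as hydrochloride salts. Screening was done by the NCI Drug Research and Development Program. Result expressed as T/C (%).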

Nucleic Acid [2] = test: DNA binding property and activity expressed as Kn; assay type: nucleic-acid assay
Procedure, shortened: (§2)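 Absorbance read at the unbound-drug λmax after 5-min equilibration, against a buffer blank. K and n were obtained by nonlinear regression of absorbance against cumulative DNA volume, using a one- or two-site model.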

Nucleic Acid [3] = test: DNA binding property and activity expressed as K; assay type: nucleic-acid assay; procedure, shortened: as §2
Mus musculus [4] = test: In vivo antitumor activity against P-388 leukemia in mice at the dose of 5 mg/kg.; assay type: functional; procedure, shortened: as §1
Mus musculus [5] = test: In vivo antitumor activity against P-388 leukemia in mice at the dose of 50 mg/kg.; assay type: functional; procedure, shortened: as §1
Mus musculus [6] = test: In vivo antitumor activity against P-388 leukemia in mice at the dose of 100 mg/kg.; assay type: functional; procedure, shortened: as §1
Mus musculus [7] = test: In vivo antitumor activity against P-388 leukemia in mice at the dose of 40 mg/kg.; assay type: functional; procedure, shortened: as §1

Row | Structure (SMILES) | T/C (Mus musculus [1]) | Kn (Nucleic Acid [2]) | K (Nucleic Acid [3]) | T/C (Mus musculus [4]) | T/C (Mus musculus [5]) | T/C (Mus musculus [6]) | T/C (Mus musculus [7])
1 | CN(C)CCCNC(=O)c1ccc2c(c1)C(=O)c1ccccc1C2=O.Cl | 115% | 11000 M⁻¹ | 59000 M⁻¹ |  |  |  | 
2 | CCN(CC)CCNC(=O)c1ccc2c(c1O)C(=O)c1ccccc1C2=O |  | 9100 M⁻¹ | 46000 M⁻¹ |  |  |  | 
3 | CCN(CC)CCCC(C)NC(=O)c1ccc2c(c1)C(=O)c1ccccc1C2=O.Cl (stereo not given) | 127% |  |  |  |  |  | 
4 | CCN(CC)CCCC(C)NC(=O)c1ccc2c(c1O)C(=O)c1ccccc1C2=O.Cl (stereo not given) |  | 10100 M⁻¹ | 78000 M⁻¹ | 106% |  |  | 
5 | CCN(CC)CCCNC(=O)Cc1cc(O)c2c(c1O)C(=O)c1ccccc1C2=O.Cl |  | 29000 M⁻¹ | 127000 M⁻¹ |  | 108% |  | 
6 | CN(C)CCNC(=O)Cc1cc(O)c2c(c1O)C(=O)c1ccccc1C2=O.Cl |  | 75000 M⁻¹ | 289000 M⁻¹ |  |  | 118% | 
7 | CCN(CC)CCNC(=O)Cc1cc(O)c2c(c1O)C(=O)c1ccccc1C2=O.Cl |  | 100000 M⁻¹ | 529000 M⁻¹ |  |  | 106% | 
8 | CCN(CC)CCCNC(=O)c1ccc2c(c1O)C(=O)c1ccccc1C2=O |  | 12900 M⁻¹ | 92000 M⁻¹ |  |  |  | 
9 | CCN(CC)CCNC(=O)c1ccc2c(c1)C(=O)c1ccccc1C2=O.Cl | 119% |  |  |  |  |  | 
10 | CN(C)CCCNC(=O)c1ccc2c(c1O)C(=O)c1ccccc1C2=O.Cl |  | 9400 M⁻¹ | 78000 M⁻¹ |  | 118% |  | 
11 | CCN(CC)CCCC(C)NC(=O)Cc1cc(O)c2c(c1O)C(=O)c1ccccc1C2=O.Cl (stereo not given) |  | 49000 M⁻¹ | 308000 M⁻¹ |  |  |  | 125%
12 | CN(C)CCCNC(=O)Cc1cc(O)c2c(c1O)C(=O)c1ccccc1C2=O.Cl |  | 65000 M⁻¹ | 259000 M⁻¹ |  | 106% |  | 
